Measured values as given in ChEMBL document CHEMBL4038284, “Synthesis of novel quinoline-based 4,5-dihydro-1H-pyrazoles as potential anticancer, antifungal, antibacterial and antiprotozoal agents” (Eur J Med Chem, 2017).
Converted amounts (≈) assume the structure as drawn.

How the values were obtained:
[1] = system: Klebsiella pneumoniae; assay: Antibacterial activity against ESBL positive Klebsiella pneumoniae ATCC 700603 after 24 hrs by resazurin dye based microdilution assay; format: functional; conditions: Klebsiella pneumoniae, 700603, 24 h
Outline: (§1)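 MIC taken as the lowest concentration giving visible inhibition and/or by resazurin (1 mg/mL). Gentamicin was the control. Run in duplicate, repeated at least three times.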

[2] = system: Klebsiella pneumoniae; assay: Antibacterial activity against carbapenemase positive Klebsiella pneumoniae BAA 1705 after 24 hrs by resazurin dye based microdilution assay; format: functional; conditions: BAA 1705, 24 h; outline: as §1
[3] = system: Leishmania panamensis; assay: Antileshmanial activity against EpiR/GFP fused Leishmania panamensis MHOM/CO/87/UA140 intracellular amastigotes infected in human […] cells after 72 hrs by flow cytometric method; format: functional, cell-based; conditions: MHOM/CO/87/UA140, 72 h
Outline: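 PMA-treated U-937 cells (3 × 10^5 cells/mL) infected with stationary-phase GFP L. panamensis promastigotes (15:1), 3 h at 34 °C, then washed. After 24 h, compounds added at 50, 12.5, 3.125 and 0.78 µg/mL for 72 h at 37 °C. EC50 by Probit; triplicate, two experiments.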

[4] = system: Candida albicans; assay: Antifungal activity against Candida albicans ATCC 10231 incubated for 48 hrs under dark condition by broth microdilution method; format: functional; conditions: ATCC 10231, 48 h
Outline: (§2)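 CLSI M27-A3 broth microdilution in RPMI-1640, DMSO ≤1%, compounds at 250-0.98 µg/mL final. Inoculum 1-5 × 10^3 CFU/mL. Incubated 48 h at 30 °C in a moist dark chamber, read at OD405. MIC80 and MIC50 taken from % inhibition dose-response curves (mean ± SEM, triplicate). Amphotericin B was the positive control.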

[5] = system: Cryptococcus neoformans; assay: Antifungal activity against Cryptococcus neoformans ATCC 32264 incubated for 48 hrs under dark condition by broth microdilution method; format: functional; conditions: ATCC 32264, 48 h; outline: as §2
[6] = system: Candida albicans; assay: Growth inhibition of Candida albicans ATCC 10231 at 250 ug/ml incubated for 48 hrs under dark condition by broth microdilution method relative to control; format: functional; conditions: ATCC 10231, 48 h, read-out: GI
Outline: (§3)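 CLSI M27-A3 broth microdilution in RPMI-1640, DMSO ≤1%. Inoculum 1-5 × 10^3 CFU/mL. Incubated 48 h at 30 °C, dark. % inhibition = 100 − (OD405 test − sterility control)/(OD405 growth control − sterility control), with growth and sterility control wells. Triplicate.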

[7] = system: Candida albicans; assay: Growth inhibition of Candida albicans ATCC 10231 at 125 ug/ml incubated for 48 hrs under dark condition by broth microdilution method relative to control; format: functional; conditions: ATCC 10231, 48 h, read-out: GI; outline: as §3
[8] = system: Candida albicans; assay: Growth inhibition of Candida albicans ATCC 10231 at 62.5 ug/ml incubated for 48 hrs under dark condition by broth microdilution method relative to control; format: functional; conditions: ATCC 10231, 48 h, read-out: GI; outline: as §3
[9] = system: Candida albicans; assay: Growth inhibition of Candida albicans ATCC 10231 at 31.25 ug/ml incubated for 48 hrs under dark condition by broth microdilution method relative to control; format: functional; conditions: ATCC 10231, 48 h, read-out: GI; outline: as §3
[10] = system: Candida albicans; assay: Growth inhibition of Candida albicans ATCC 10231 at 15.62 ug/ml incubated for 48 hrs under dark condition by broth microdilution method relative to control; format: functional; conditions: ATCC 10231, 48 h, read-out: GI; outline: as §3
[11] = system: Candida albicans; assay: Growth inhibition of Candida albicans ATCC 10231 at 7.8 ug/ml incubated for 48 hrs under dark condition by broth microdilution method relative to control; format: functional; conditions: ATCC 10231, 48 h, read-out: GI; outline: as §3
[12] = system: Candida albicans; assay: Growth inhibition of Candida albicans ATCC 10231 at 3.4 ug/ml incubated for 48 hrs under dark condition by broth microdilution method relative to control; format: functional; conditions: ATCC 10231, 48 h, read-out: GI
[13] = system: Cryptococcus neoformans; assay: Growth inhibition of Cryptococcus neoformans ATCC 32264 at 250 ug/ml incubated for 48 hrs under dark condition by broth microdilution method relative to control; format: functional; conditions: ATCC 32264, 48 h, read-out: GI; outline: as §3
[14] = system: Cryptococcus neoformans; assay: Growth inhibition of Cryptococcus neoformans ATCC 32264 at 125 ug/ml incubated for 48 hrs under dark condition by broth microdilution method relative to control; format: functional; conditions: ATCC 32264, 48 h, read-out: GI; outline: as §3
[15] = system: Cryptococcus neoformans; assay: Growth inhibition of Cryptococcus neoformans ATCC 32264 at 62.5 ug/ml incubated for 48 hrs under dark condition by broth microdilution method relative to control; format: functional; conditions: ATCC 32264, 48 h, read-out: GI; outline: as §3
[16] = system: Cryptococcus neoformans; assay: Growth inhibition of Cryptococcus neoformans ATCC 32264 at 31.25 ug/ml incubated for 48 hrs under dark condition by broth microdilution method relative to control; format: functional; conditions: ATCC 32264, 48 h, read-out: GI; outline: as §3
[17] = system: Cryptococcus neoformans; assay: Growth inhibition of Cryptococcus neoformans ATCC 32264 at 15.62 ug/ml incubated for 48 hrs under dark condition by broth microdilution method relative to control; format: functional; conditions: ATCC 32264, 48 h, read-out: GI; outline: as §3
[18] = system: Cryptococcus neoformans; assay: Growth inhibition of Cryptococcus neoformans ATCC 32264 at 7.8 ug/ml incubated for 48 hrs under dark condition by broth microdilution method relative to control; format: functional; conditions: ATCC 32264, 48 h, read-out: GI; outline: as §3
[19] = system: Cryptococcus neoformans; assay: Growth inhibition of Cryptococcus neoformans ATCC 32264 at 3.4 ug/ml incubated for 48 hrs under dark condition by broth microdilution method relative to control; format: functional; conditions: ATCC 32264, 48 h, read-out: GI
[20] = system: Staphylococcus aureus; assay: Antibacterial activity against methicillin-sensitive Staphylococcus aureus ATCC 25923 after 24 hrs by resazurin dye based microdilution assay; format: functional; conditions: ATCC 25923, 24 h; outline: as §1
[21] = system: Staphylococcus aureus; assay: Antibacterial activity against methicillin-resistant Staphylococcus aureus ATCC 43300 after 24 hrs by resazurin dye based microdilution assay; format: functional; conditions: ATCC 43300, 24 h
Outline: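 Broth microdilution in Mueller Hinton broth, inoculum 5 × 10^5 – 8 × 10^5. Compound stocks diluted in MHB with 5% DMSO and 0.1% Tween 80. Incubation 24 h at 35-37 °C. MIC is the lowest concentration with visible growth inhibition and/or by resazurin (1 mg/mL) read-out. Gentamicin as control. Run in duplicate, replicated at least three times.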

[22] = system: Staphylococcus aureus; assay: Antibacterial activity against vancomycin-intermediate Staphylococcus aureus after 24 hrs by resazurin dye based microdilution assay; format: functional; outline: as §1
[23] = system: Escherichia coli; assay: Antibacterial activity against Escherichia coli ATCC 25922 after 24 hrs by resazurin dye based microdilution assay; format: functional; conditions: ATCC 25922, 24 h; outline: as §1
[24] = system: Pseudomonas aeruginosa; assay: Antibacterial activity against Pseudomonas aeruginosa ATCC 27853 after 24 hrs by resazurin dye based microdilution assay; format: functional; conditions: ATCC 27853, 24 h; outline: as §1
[25] = system: Neisseria gonorrhoeae; assay: Antibacterial activity against beta lactamase positive Neisseria gonorrhoeae ATCC 31426 by oxidase test; format: functional
Outline: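 Agar dilution MIC on GC agar with 1% isovitalex containing increasing compound concentrations. Plates inoculated with about 1×10^4 CFU (5 µL). MIC is the lowest concentration that inhibited growth, with growth confirmed by oxidase test. Run in duplicate, repeated at least three times.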

[26] = system: Plasmodium falciparum; assay: Antiplasmodial activity against chloroquine-sensitive Plasmodium falciparum 3D7 assessed as reduction in parasitic LDH activity after 48 hrs by Malstat reagent based […] method; format: functional; conditions: 3D7, 48 h
Outline: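 Unsynchronized P. falciparum 3D7 at 0.5% parasitemia and 1% hematocrit in RPMI with 3% Albumax II. Exposed to 100, 25, 6.25 and 1.56 µg/mL for 48 h at 37 °C under 90% N2/5% CO2/5% O2. After three freeze-thaw cycles, LDH measured with Malstat and NBT/PES, 1 h in the dark, read at 650 nm. IC50 by Probit; triplicate, ≥2 experiments.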

[27] = system: U-937; assay: Cytotoxicity against human U937 cells after 72 hrs by MTT assay; format: cell-based; conditions: u-937, 72 h
Outline: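 Exponentially growing U-937 at 1 × 10^5 cells/mL in RPMI-1640 with 10% FBS were exposed to 200, 50, 12.5 and 3.125 µg/mL for 72 h at 37 °C, 5% CO2. MTT for 3 h, stopped with isopropanol/SDS, formazan read at 570 nm, blank-corrected. LC50 by Probit from % viability against untreated cells. Triplicate, at least two independent experiments.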

[28] = system: Trypanosoma cruzi; assay: Antitrypanosomal activity against Trypanosoma cruzi Tulahuen intracellular amastigote harboring LacZ infected in human U937 cells after 72 hrs by CPRG/Nonidet reagent based spectrophotometric method; format: functional, cell-based; conditions: U-937, 72 h
Outline: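 U-937 cells at 2.5 × 10^5 cells/mL in RPMI-1640 with 10% serum and 0.1 µg/mL PMA were infected with β-galactosidase-transfected Tulahuen epimastigotes at 5 parasites per cell. Infected cells were exposed to 50, 12.5, 3.125 and 0.78 µg/mL for 72 h. CPRG (100 uM) and 0.1% Nonidet P-40 were added for 3 h, read at 570 nm. EC50 by Probit. Triplicate, at least two experiments; benznidazole as reference.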

Row | Structure (SMILES) | MIC [1] [µg/mL] | MIC [2] [µg/mL] | EC50 [3] [µg/mL] | MIC50 [4] [µg/mL] | MIC80 [4] [µg/mL] | MIC50 [5] [µg/mL] | MIC80 [5] [µg/mL] | inhibition of growth at 250 µg/mL [6] [%] | inhibition of growth at 125 µg/mL [7] [%] | inhibition of growth at 62.5 µg/mL [8] [%] | inhibition of growth at 31.25 µg/mL [9] [%] | inhibition of growth at 15.62 µg/mL [10] [%] | inhibition of growth at 7.8 µg/mL [11] [%] | inhibition of growth at 3.4 µg/mL [12] [%] | inhibition of growth at 250 µg/mL [13] [%] | inhibition of growth at 125 µg/mL [14] [%] | inhibition of growth at 62.5 µg/mL [15] [%] | inhibition of growth at 31.25 µg/mL [16] [%] | inhibition of growth at 15.62 µg/mL [17] [%] | inhibition of growth at 7.8 µg/mL [18] [%] | other results
1 | O=C(/C=C/c1cccc(Nc2ccnc3cc(Cl)ccc23)c1)c1ccc(Br)cc1 | > 1000 | > 1000 | 0.88 (≈ 1.9 µM) | 250 (≈ 539 µM) | ≥ 250 | 125 (≈ 270 µM) | 250 (≈ 539 µM) | 58 | 47.7 | 35.3 | 28.9 | 32 | 21.1 | 15.8 | 100 | 70.6 | 47.9 | 46.4 | 44.5 | 35.1 | inhibition of growth at 3.4 µg/mL [19]: 34.9%; MIC [20]: > 1000 µg/mL; MIC [21]: > 1000 µg/mL; MIC [22]: > 1000 µg/mL; MIC [23]: > 1000 µg/mL; MIC [24]: > 1000 µg/mL; MIC [25]: > 1000 µg/mL; EC50 [26]: 10.3 µg/mL (≈ 22.3 µM); LC50 [27]: 0.7 µg/mL (≈ 1.51 µM); EC50 [28]: 1.35 µg/mL (≈ 2.91 µM)
2 | CC(=O)N1N=C(c2ccc(C)cc2)CC1c1cccc(Nc2ccnc3cc(Cl)ccc23)c1 (stereo not given) | > 1000 | > 1000 | 1.55 (≈ 3.41 µM) | 250 (≈ 549 µM) | ≥ 250 | 125 (≈ 275 µM) | 250 (≈ 549 µM) | 67.8 | 46.2 | 35.9 | 32.2 | 31.4 | 20.6 | 15.9 | 100 | 54.7 | 42.9 | 33.7 | 29.6 | 29.2 | inhibition of growth at 3.4 µg/mL [19]: 13.2%; MIC [20]: > 1000 µg/mL; MIC [21]: > 1000 µg/mL; MIC [22]: > 1000 µg/mL; MIC [23]: > 1000 µg/mL; MIC [24]: > 1000 µg/mL; MIC [25]: > 1000 µg/mL; EC50 [26]: 17.5 µg/mL (≈ 38.5 µM); LC50 [27]: 4.4 µg/mL (≈ 9.67 µM); EC50 [28]: 1.62 µg/mL (≈ 3.56 µM)
